Assay results published in ChEMBL document CHEMBL1132160, “Structure-antiviral activity relationship in the series of pyrimidine and purine N-[2-(2-phosphonomethoxy)ethyl] nucleotide analogues. 1. Derivatives substituted at the carbon atoms of the base” (J Med Chem, 1999).
Values after ≈ are worked out from the molar mass of the structure shown.

Tests used:
Vaccinia virus [1] = test: Inhibitory activity against vaccinia virus (VV).; format: functional, organism-based, Orthopoxvirus vaccinia
How it was run: (§1)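 Confluent E6SM cell cultures were inoculated with 100 CCID50 of virus and left for 1 h adsorption, then residual virus was removed. Cultures were incubated with test compound at serial concentrations (400, 200, 100, ... μg/mL). Virus-induced cytopathicity was scored once it reached completion in untreated infected control cultures.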

Human alphaherpesvirus 1 [2] = test: Iactivity against herpes simplex virus type 1 (HSV-1) McIntyre strain.; format: functional, organism-based
How it was run: (§2)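 Confluent E6SM cell cultures were inoculated with 100 CCID50 of virus and allowed 1 h for adsorption. Residual virus was then removed, and the cells were incubated with test compound at 400, 200, 100, ... μg/mL. Viral cytopathicity was scored once it reached completion in untreated infected controls.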

[3] = tested on: Human immunodeficiency virus 1; test: Inhibitory activity of compound against human immunodeficiency virus type 1 (HIV-1) induced cytopathogenicity in MT-4 cells; format: functional, organism-based; conditions: Human immunodeficiency virus 1, MT4
How it was run: (§3)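 Human MT-4 cells (~4 × 10⁵ cells/mL) were infected with 100 CCID50 of HIV-1 (IIIB)/mL and seeded into wells containing compound dilutions. After 5 days at 37 °C, viable cells were counted by trypan blue exclusion in a blood cell counting chamber.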

Human alphaherpesvirus 2 [4] = test: Inhibitory activity against herpes simplex virus type 2 (HSV-2) G strain.; format: functional, organism-based; how it was run: as §2
Human alphaherpesvirus 1 [5] = test: Inhibitory activity against herpes simplex virus type 1 (HSV-1) KOS strain.; format: functional, organism-based; how it was run: as §2
[6] = Inhibitory activity against murine sarcoma virus induced transformation of murine C3H/3T3 embryo fibroblasts; format: functional, Mus musculus
How it was run: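 Murine C3H/3T3 embryo fibroblasts were seeded at 5 × 10⁵ cells/mL. After 24 h they were infected with 80 focus-forming units of MSV for 90–120 min at 37 °C. The medium was then replaced with fresh medium containing various compound concentrations, and transformation was examined microscopically after 6 days.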

E6SM [7] = test: Compound was evaluated for inhibitory activity against herpes simplex virus type 1 thymidine kinase (HSV-1 TK-) B2006 strain; NA=not active; format: functional, cell-based, Homo sapiens; how it was run: as §2
E6SM [8] = test: Inhibitory activity against herpes simplex virus type 2 (HSV-2) Lyons strain.; format: functional, cell-based, Homo sapiens; how it was run: as §2
HEL [9] = test: Compound was evaluated for inhibitory activity against varicella zoster virus thymidine kinase (VZV TK+) YS strain; NA=not active; format: functional, cell-based, Homo sapiens
How it was run: (§4)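 HEL cell cultures, grown to confluence, received 100 CCID50 of virus. After 1 h adsorption, the inoculum was removed and the cultures were incubated with serial concentrations of compound (400, 200, 100, ... μg/mL).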

HEL [10] = test: Compound was evaluated for inhibitory activity against varicella zoster virus thymidine kinase (VZV TK-) 07/1 strain; NA=not active; format: functional, cell-based, Homo sapiens
Human alphaherpesvirus 1 [11] = test: Inhibitory activity against herpes simplex virus type 1 (HSV-1) F strain; format: functional, organism-based; how it was run: as §2
[12] = tested on: Human immunodeficiency virus 2; test: Inhibitory activity against human immunodeficiency virus type 2 (HIV-2) induced cytopathogenicity in MT-4 cells; format: functional, organism-based; conditions: Human immunodeficiency virus 2, MT4
Human alphaherpesvirus 1 [13] = test: Inhibitory activity against herpes simplex virus type 1 thymidine kinase (HSV-1 TK-) VMW 1837 strain.
Human alphaherpesvirus 2 [14] = test: Inhibitory activity against herpes simplex virus type 2 (HSV-2) 196 strain.; format: functional, organism-based; how it was run: as §2
HEL [15] = test: Compound was evaluated for inhibitory activity against varicella zoster virus thymidine kinase (VZV TK+) OKA strain; NA=Not Active; format: functional, cell-based, Homo sapiens; how it was run: as §4
HEL [16] = test: Compound was evaluated for inhibitory activity against cytomegalovirus (CMV) AD 169 strain; NA=not active; format: functional, cell-based, Homo sapiens; how it was run: as §4
Vaccinia virus [17] = test: Compound was evaluated for inhibitory activity against vaccinia virus (VV); NA=not active; format: functional, organism-based, Orthopoxvirus vaccinia; how it was run: as §1
HEL [18] = test: Compound was evaluated for inhibitory activity against cytomegalovirus (CMV) Davis strain; NA=Not Active; format: functional, cell-based, Homo sapiens; how it was run: as §4
Human alphaherpesvirus 1 [19] = test: Inhibitory activity against herpes simplex virus type 1 (HSV-1) KOS strain; format: functional, organism-based; how it was run: as §2
MT4 [20] = test: Inhibitory activity of compound against human immunodeficiency virus type 1 (HIV-1) induced cytopathogenicity in MT-4 cells; NA=Not Active; format: functional, cell-based; how it was run: as §3
Cytomegalovirus [21] = test: Inhibitory activity against cytomegalovirus (CMV) Davis strain; format: functional, organism-based; conditions: Human betaherpesvirus 5; how it was run: as §4
Cytomegalovirus [22] = test: Inhibitory activity against cytomegalovirus (CMV) AD 169 strain; format: functional, organism-based; conditions: Human betaherpesvirus 5; how it was run: as §4
Human alphaherpesvirus 2 [23] = test: Inhibitory activity against herpes simplex virus type 2 (HSV-2) G strain; format: functional, organism-based; how it was run: as §2
[24] = Inhibitory activity against herpes simplex virus type 2 (HSV-2) 196 strain; format: functional; how it was run: as §2
Human alphaherpesvirus 1 [25] = test: Inhibition of herpes simplex virus type 1 (HSV-1) F strain; format: functional, organism-based; how it was run: as §2
[26] = tested on: Human immunodeficiency virus 1; test: Inhibition of human immunodeficiency virus type 1 (HIV-1) induced cytopathogenicity in CEM cells; format: functional, organism-based; conditions: Human immunodeficiency virus 1, CCRF-CEM
How it was run: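 CEM cells (~3 × 10⁵ cells/mL) were infected with 100 CCID50 of HIV-1 (IIIB)/mL and plated with dilutions of compound. After 4 days at 37 °C, giant cell formation was assessed microscopically.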

Human alphaherpesvirus 1 [27] = test: Inhibitory activity against herpes simplex virus type 1 (HSV-1) McIntyre strain; format: functional, organism-based; how it was run: as §2
Human alphaherpesvirus 2 [28] = test: Inhibitory activity against herpes simplex virus type 2 (HSV-2) Lyons strain; format: functional, organism-based; how it was run: as §2
[29] = tested on: Human immunodeficiency virus 2; test: Inhibition of human immunodeficiency virus type 2 (HIV-2) induced cytopathogenicity in CEM cells; format: functional, organism-based; conditions: Human immunodeficiency virus 2, CCRF-CEM
Vaccinia virus [30] = test: Inhibitory activity against vaccinia virus (VV); format: functional, organism-based; conditions: Orthopoxvirus vaccinia; how it was run: as §1
[31] = tested on: Human immunodeficiency virus 1; test: Antiviral activity against human immunodeficiency virus type-1 (HIV-1) in MT-4 cells; format: functional, organism-based; conditions: Human immunodeficiency virus 1, MT4; how it was run: as §3
MT4 [32] = test: Antiviral activity against human immunodeficiency virus type 2 (HIV-2) in MT-4 cells; format: functional, cell-based

Row | Structure (SMILES) | EC50 (Vaccinia virus [1]) | EC50 (Human alphaherpesvirus 1 [2]) | EC50 [3] [µg/mL] | EC50 (Human alphaherpesvirus 2 [4]) | EC50 (Human alphaherpesvirus 1 [5]) | EC50 [6] [µg/mL] | EC50 (E6SM [7]) | EC50 (E6SM [8]) | EC50 (HEL [9]) | EC50 (HEL [10]) | EC50 (Human alphaherpesvirus 1 [11]) | EC50 (Human alphaherpesvirus 1 [13]) | EC50 (Human alphaherpesvirus 2 [14]) | EC50 (HEL [15]) | EC50 (HEL [16]) | EC50 (HEL [18]) | EC50 (Human alphaherpesvirus 1 [19]) [µg/mL] | EC50 (Cytomegalovirus [21]) [µg/mL] | EC50 (Cytomegalovirus [22]) [µg/mL] | EC50 (Human alphaherpesvirus 2 [23]) [µg/mL] | further results
1 | CCOP(=O)(COCCn1cnc2c(N)nc(N)nc21)OCC | Not Active | Not Active | > 400 | Not Active | Not Active | > 200 | Not Active | Not Active | Not Active | Not Active | Not Active | Not Active | Not Active | Not Active | Not Active | – | – | – | – | – | EC50 [12]: > 400 µg/mL
2 | Cc1cn(CCOCP(=O)(O)O)c(=O)nc1N | – | Not Active | > 100 | Not Active | Not Active | > 200 | Not Active | Not Active | Not Active | Not Active | Not Active | Not Active | Not Active | Not Active | Not Active | Not Active | – | – | – | – | EC50 (Vaccinia virus [17]): Not Active
3 | Nc1ccn(CCOCP(=O)(O)O)c(=O)n1 | – | Not Active | – | – | – | > 200 | Not Active | Not Active | – | – | – | – | – | – | – | – | 300 (≈ 1200 µM) | 70 (≈ 281 µM) | 75 (≈ 301 µM) | 300 (≈ 1200 µM) | EC50 (MT4 [20]): Not Active; EC50 [24]: 300 µg/mL (≈ 1200 µM); EC50 (Human alphaherpesvirus 1 [25]): 300 µg/mL (≈ 1200 µM)
4 | CCOP(=O)(O)COCCn1cnc2c(N)ncnc21 | – | – | – | – | Not Active | 120 (≈ 398 µM) | – | – | – | – | – | – | – | – | Not Active | Not Active | – | – | – | 70 (≈ 232 µM) | EC50 [26]: > 100 µg/mL; EC50 (Human alphaherpesvirus 1 [27]): 300 µg/mL (≈ 996 µM); EC50 [24]: 150 µg/mL (≈ 498 µM); EC50 (Human alphaherpesvirus 1 [25]): 150 µg/mL (≈ 498 µM); EC50 (Human alphaherpesvirus 2 [28]): 150 µg/mL (≈ 498 µM); EC50 [29]: > 100 µg/mL
5 | Nc1ccnc2c1ncn2CCOCP(=O)(O)O | – | – | – | – | – | 13.8 (≈ 50.7 µM) | – | – | – | – | – | – | – | – | – | – | > 400 | > 400 | > 400 | > 400 | EC50 (MT4 [20]): Not Active; EC50 (Vaccinia virus [30]): > 400 µg/mL
6 | Cc1ncnc2c1ncn2CCOCP(=O)(O)O | Not Active | Not Active | > 400 | Not Active | Not Active | > 200 | Not Active | Not Active | Not Active | Not Active | Not Active | Not Active | Not Active | Not Active | – | – | – | 200 (≈ 735 µM) | 100 (≈ 367 µM) | – | –
7 | Nc1nc(S)c2ncn(CCOCP(=O)(O)O)c2n1 | – | – | – | – | – | 1 (≈ 3.28 µM) | – | – | – | – | – | – | – | – | – | – | – | – | – | – | EC50 [31]: 9.5 µg/mL (≈ 31.1 µM); EC50 (MT4 [32]): 8.9 µg/mL (≈ 29.2 µM)
8 | CC(C)OP(=O)(COCCn1ncc(N)nc1=O)OC(C)C | Not Active | Not Active | – | Not Active | Not Active | > 100 | – | Not Active | – | – | Not Active | Not Active | Not Active | – | – | – | – | > 100 | > 100 | – | EC50 (MT4 [20]): Not Active
9 | CCOP(=O)(O)COCCn1cnc2c(N)nc(N)nc21 | – | – | > 100 | – | – | > 200 | – | – | – | – | – | – | – | – | Not Active | Not Active | 300 (≈ 949 µM) | – | – | 70 (≈ 221 µM) | EC50 (Vaccinia virus [30]): > 400 µg/mL; EC50 [12]: > 400 µg/mL; EC50 (Human alphaherpesvirus 1 [27]): 300 µg/mL (≈ 949 µM); EC50 [24]: 300 µg/mL (≈ 949 µM); EC50 (Human alphaherpesvirus 1 [25]): 200 µg/mL (≈ 632 µM); EC50 (Human alphaherpesvirus 2 [28]): 150 µg/mL (≈ 474 µM)
10 | CC(C)OP(=O)(COCCn1ccc(O)cc1=O)OC(C)C | Not Active | Not Active | > 200 | Not Active | Not Active | – | – | Not Active | Not Active | Not Active | Not Active | Not Active | Not Active | Not Active | Not Active | Not Active | – | – | – | – | –
